Key:
Mus musculus [1] = test: Hypolipidemic activity in ICR mouse assessed as decrease in Tyloxapol-induced total cholesterol level at 50 mg/kg, ip administered 1 hr before Tyloxapol challenge and 22, 48 hrs after Tyloxapol challenge measured after 22 hrs relative to control; type: functional; set-up: scale not given: the % may be the effect or the level left; settings: route oral, in the assay text read “po administered” for “ip administered”
Summary of the method: (§1)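 Male ICR mice (24–27 g), groups of six. Hyperlipidemia induced by ip Tyloxapol (Triton WR 1339) 400 mg/kg in water. Drug given at 5 mL/kg 1 h before and 22 and 48 h after injection; vehicle controls. Blood drawn 22 h post-injection by periorbital bleeding. Serum total cholesterol, HDL-C and triglycerides measured on an automatic analyzer; LDL-C by the Friedewald equation. Values are % of the Tyloxapol group, mean ± SE.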

Mus musculus [2] = test: Hypolipidemic activity in ICR mouse assessed as decrease in Tyloxapol-induced total cholesterol level at 100 mg/kg, ip administered 1 hr before Tyloxapol challenge and 22, 48 hrs after Tyloxapol challenge measured after 22 hrs relative to control; type: functional; set-up: scale not given: the % may be the effect or the level left; settings: route oral, in the assay text read “po administered” for “ip administered”; summary of the method: as §1
Mus musculus [3] = test: Hypolipidemic activity in ICR mouse assessed as decrease in Tyloxapol-induced LDL-cholesterol level at 50 mg/kg, ip administered 1 hr before Tyloxapol challenge and 22, 48 hrs after Tyloxapol challenge measured after 22 hrs relative to control; type: functional; set-up: scale not given: the % may be the effect or the level left; settings: route oral, in the assay text read “po administered” for “ip administered”; summary of the method: as §1
Mus musculus [4] = test: Hypolipidemic activity in ICR mouse assessed as decrease in Tyloxapol-induced LDL-cholesterol level at 100 mg/kg, ip administered 1 hr before Tyloxapol challenge and 22, 48 hrs after Tyloxapol challenge measured after 22 hrs relative to control; type: functional; set-up: scale not given: the % may be the effect or the level left; settings: route oral, in the assay text read “po administered” for “ip administered”; summary of the method: as §1
Mus musculus [5] = test: Hypolipidemic activity in ICR mouse assessed as decrease in Tyloxapol-induced HDL-cholesterol level at 50 mg/kg, ip administered 1 hr before Tyloxapol challenge and 22, 48 hrs after Tyloxapol challenge measured after 22 hrs relative to control; type: functional; set-up: scale not given: the % may be the effect or the level left; settings: route oral, in the assay text read “po administered” for “ip administered”; summary of the method: as §1
Mus musculus [6] = test: Hypolipidemic activity in ICR mouse assessed as decrease in Tyloxapol-induced HDL-cholesterol level at 100 mg/kg, ip administered 1 hr before Tyloxapol challenge and 22, 48 hrs after Tyloxapol challenge measured after 22 hrs relative to control; type: functional; set-up: scale not given: the % may be the effect or the level left; settings: route intraperitoneal; summary of the method: as §1
Mus musculus [7] = test: Hypolipidemic activity in ICR mouse assessed as decrease in Tyloxapol-induced triglyceride level at 50 mg/kg, ip administered 1 hr before Tyloxapol challenge and 22, 48 hrs after Tyloxapol challenge measured after 22 hrs relative to control; type: functional; set-up: scale not given: the % may be the effect or the level left; settings: route intraperitoneal; summary of the method: as §1
Mus musculus [8] = test: Hypolipidemic activity in ICR mouse assessed as decrease in Tyloxapol-induced triglyceride level at 100 mg/kg, ip administered 1 hr before Tyloxapol challenge and 22, 48 hrs after Tyloxapol challenge measured after 22 hrs relative to control; type: functional; set-up: scale not given: the % may be the effect or the level left; settings: route intraperitoneal; summary of the method: as §1
Mus musculus [9] = test: Hypolipidemic activity in high cholesterol diet fed ICR mouse assessed as reduction of total cholesterol level at 50 mg/kg, ip after 12 hrs of last cholesterol challenge relative to control; type: functional; set-up: scale not given: the % may be the effect or the level left; settings: route intraperitoneal
Summary of the method: (§2)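 Male ICR mice (24–27 g), six per group, were fed a high-cholesterol diet ad libitum for 6 days (1.0% cholesterol, 0.5% sodium cholate, 5% butter, 30% sucrose, 10% casein, 53.5% chow). Basal-diet mice served as controls. Dosing was 5 mL/kg and solutions were made fresh. Mice were fasted 12 h before sacrifice and bled periorbitally. Serum TC, HDL-C and TG were read on an analyzer, with LDL-C by Friedewald.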

Mus musculus [10] = test: Hypolipidemic activity in high cholesterol diet fed ICR mouse assessed as reduction of total cholesterol level at 100 mg/kg/day, ip after 12 hrs of last cholesterol challenge relative to control; type: functional; set-up: scale not given: the % may be the effect or the level left; settings: route intraperitoneal; summary of the method: as §2
[11] = target: T1, 3-hydroxy-3-methylglutaryl-coenzyme A reductase (Schizosaccharomyces pombe 972h-, UniProt Q10283); test: Inhibition of Schizosaccharomyces pombe HMG-CoA reductase by spectrophotometry; settings: read-out: IC50
T1 sequence (Q10283 whole entry): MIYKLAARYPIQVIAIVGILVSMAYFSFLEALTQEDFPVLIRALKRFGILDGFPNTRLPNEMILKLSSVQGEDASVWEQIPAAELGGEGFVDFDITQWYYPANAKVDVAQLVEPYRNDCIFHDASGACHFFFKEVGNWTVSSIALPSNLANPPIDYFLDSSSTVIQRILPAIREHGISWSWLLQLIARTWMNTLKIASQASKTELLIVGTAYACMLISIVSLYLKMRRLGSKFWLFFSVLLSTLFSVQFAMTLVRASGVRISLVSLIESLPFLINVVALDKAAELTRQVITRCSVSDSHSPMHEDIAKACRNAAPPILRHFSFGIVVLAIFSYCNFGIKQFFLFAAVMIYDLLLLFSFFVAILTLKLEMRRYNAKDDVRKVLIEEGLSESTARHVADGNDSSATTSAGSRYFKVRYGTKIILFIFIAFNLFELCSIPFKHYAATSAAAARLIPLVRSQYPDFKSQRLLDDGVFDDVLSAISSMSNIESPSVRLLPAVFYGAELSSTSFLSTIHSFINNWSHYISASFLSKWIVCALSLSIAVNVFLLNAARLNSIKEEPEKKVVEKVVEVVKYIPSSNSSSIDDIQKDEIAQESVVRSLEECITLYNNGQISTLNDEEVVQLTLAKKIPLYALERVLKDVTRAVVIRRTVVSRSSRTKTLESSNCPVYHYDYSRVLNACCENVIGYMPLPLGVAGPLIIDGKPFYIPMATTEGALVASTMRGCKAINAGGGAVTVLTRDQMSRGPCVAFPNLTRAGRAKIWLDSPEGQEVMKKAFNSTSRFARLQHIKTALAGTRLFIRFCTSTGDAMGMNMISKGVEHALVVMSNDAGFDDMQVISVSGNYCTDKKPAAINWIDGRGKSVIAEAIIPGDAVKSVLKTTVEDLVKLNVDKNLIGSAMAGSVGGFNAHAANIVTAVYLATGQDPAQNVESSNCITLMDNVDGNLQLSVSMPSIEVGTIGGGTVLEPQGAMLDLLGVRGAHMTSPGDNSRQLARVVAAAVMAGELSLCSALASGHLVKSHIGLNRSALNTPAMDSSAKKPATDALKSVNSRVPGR
Summary of the method: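 Membrane HMGR partially purified from S. pombe 972 h (YPD, 28 °C, 48 h) via centrifugation, Triton X-100 solubilization, 65 °C heat step, ammonium sulfate and calcium phosphate gel. Enzyme activated 37 °C 30 min, pre-incubated with compound (DMSO stocks 1–5 mM) 30 min at 37 °C. Assay: 200 µg enzyme, 0.13 mM HMG-CoA, 50 mM Tris-HCl pH 7.5; started with 0.13 mM NADPH; A340 decrease over 2 min; triplicate; IC50 derived.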

Mus musculus [12] = test: Hypolipidemic activity in high cholesterol diet fed ICR mouse assessed as reduction of triglyceride level at 50 mg/kg/day, po after 12 hrs of last cholesterol challenge relative to control; set-up: scale not given: the % may be the effect or the level left
Mus musculus [13] = test: Hypolipidemic activity in high cholesterol diet fed ICR mouse assessed as reduction of triglyceride level at 100 mg/kg/day, po after 12 hrs of last cholesterol challenge relative to control; set-up: scale not given: the % may be the effect or the level left
Mus musculus [14] = test: Hypolipidemic activity in high cholesterol diet fed ICR mouse assessed as reduction of LDL cholesterol level at 50 mg/kg/day, po after 12 hrs of last cholesterol challenge relative to control; set-up: scale not given: the % may be the effect or the level left
Mus musculus [15] = test: Hypolipidemic activity in high cholesterol diet fed ICR mouse assessed as reduction of HDL cholesterol level at 50 mg/kg/day, po after 12 hrs of last cholesterol challenge relative to control; set-up: scale not given: the % may be the effect or the level left
Mus musculus [16] = test: Hypolipidemic activity in high cholesterol diet fed ICR mouse assessed as reduction of LDL cholesterol level at 100 mg/kg/day, po after 12 hrs of last cholesterol challenge relative to control; set-up: scale not given: the % may be the effect or the level left
Mus musculus [17] = test: Hypolipidemic activity in high cholesterol diet fed ICR mouse assessed as reduction of HDL cholesterol level at 100 mg/kg/day, po after 12 hrs of last cholesterol challenge relative to control; set-up: scale not given: the % may be the effect or the level left

In the case of CCCc1cc(OC)c(OCC(=O)OC)cc1O, the Activity (Mus musculus [1]) is reported as -68.32%, the Activity (Mus musculus [2]) is reported as -68.42% and the Activity (Mus musculus [3]) is reported as -28.94%. For the same compound, the Activity (Mus musculus [4]) was -23.15%, the Activity (Mus musculus [5]) was -29.15% and the Activity (Mus musculus [6]) was -25.03%. It also gave an Activity (Mus musculus [7]) of -38.63%, an Activity (Mus musculus [8]) of -47.07% and an Activity (Mus musculus [9]) of -53.34%. It also gave an Activity (Mus musculus [10]) of -74.14%, an IC50 [11] of 66.5 µM and an Activity (Mus musculus [12]) of -68.42%. For the same compound, the Activity (Mus musculus [13]) was -55.91%, the Activity (Mus musculus [14]) was -28.88% and the Activity (Mus musculus [15]) was -18.89%. The Activity (Mus musculus [16]) was -41.81% and the Activity (Mus musculus [17]) was -13.45%.

Work on COC(=O)COc1ccccc1C yielded an IC50 [11] of 91.3 µM.

With CCCCc1cc(OC)c(OC)cc1OC the IC50 [11] was 219 µM.

With CCc1ccc(OCC(=O)OC)c([N+](=O)[O-])c1 the IC50 [11] was 197 µM.

Work on C=CCc1cc(OC)c(OC)cc1O yielded an Activity (Mus musculus [1]) of -49.79%, an Activity (Mus musculus [2]) of -54.11% and an Activity (Mus musculus [3]) of -42.98%. For the same compound, the Activity (Mus musculus [4]) was -52.07%, the Activity (Mus musculus [5]) was -39.67% and the Activity (Mus musculus [6]) was -41.77%. It also gave an Activity (Mus musculus [7]) of -23.2%, an Activity (Mus musculus [8]) of -6.83% and an Activity (Mus musculus [9]) of -33.45%. For the same compound, the Activity (Mus musculus [10]) was -40.67%, the IC50 [11] was 78.8 µM and the Activity (Mus musculus [12]) was -37.78%. For the same compound, the Activity (Mus musculus [13]) was -42.39%, the Activity (Mus musculus [14]) was 26.49% and the Activity (Mus musculus [15]) was -40.08%. It also gave an Activity (Mus musculus [16]) of -44.22% and an Activity (Mus musculus [17]) of -35.96%.

Work on C/C=C/c1ccc(OCCNC(=O)c2ccc(Cl)cc2)c(OC)c1 yielded an IC50 [11] of 129 µM.

For CCCc1cc(OC)c(OC)cc1O, the Activity (Mus musculus [1]) was -76.85%, the Activity (Mus musculus [2]) was -55.75% and the Activity (Mus musculus [3]) was -66.67%. It also gave an Activity (Mus musculus [4]) of -35.05%, an Activity (Mus musculus [5]) of -38.67% and an Activity (Mus musculus [6]) of -37.36%. The Activity (Mus musculus [7]) was -60.69%, the Activity (Mus musculus [8]) was -14.84% and the Activity (Mus musculus [9]) was -59.76%. For the same compound, the Activity (Mus musculus [10]) was -24.12%, the IC50 [11] was 73.6 µM and the Activity (Mus musculus [12]) was -62.42%. The Activity (Mus musculus [13]) was -38.38%, the Activity (Mus musculus [14]) was -60.81% and the Activity (Mus musculus [15]) was -72.01%. It also gave an Activity (Mus musculus [16]) of -22.77% and an Activity (Mus musculus [17]) of -23.07%.

In the case of CCc1ccccc1OCC(=O)OC, the IC50 [11] is reported as 506 µM.

For CCc1ccc(OCC(=O)OC)cc1, the IC50 [11] was 1320 µM.

Compound CCOC(=O)COc1cccc(C)c1 has an IC50 [11] of 182 µM.

CCOC(=O)COc1cccc(CC)c1 was tested, and the IC50 [11] was 1620 µM.

Compound C=CCc1ccc(OCC(=O)OCC)c(OC)c1 has an IC50 [11] of 156 µM.

Reference: ChEMBL document CHEMBL1166015, “Design, synthesis, and docking of highly hypolipidemic agents: Schizosaccharomyces pombe as a new model for evaluating alpha-asarone-based HMG-CoA reductase inhibitors” (Bioorg Med Chem, 2010)
